According to ChEMBL document CHEMBL1153707 (Eur J Med Chem, 2010):

Legend:
[1] = target: Glycogen synthase kinase-3 (Homo sapiens, UniProt P49840+P49841); assay: Inhibition of human GSK3alpha/ GSK3-beta; type: protein assay
[2] = target: Cyclin-dependent kinase 5/CDK5 activator 1 (Homo sapiens, UniProt Q00535); assay: Inhibition of human CDK5/p25; type: protein-complex assay
Summary of the method: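 CDK5/p25 kinase activity measured with 15 ATP and histone H1 as protein substrate; IC50 derived from dose-response curves.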

[3] = target: Casein kinase I isoform alpha/subunit beta (Homo sapiens, UniProt P48729+P67870); assay: Inhibition of human CK1-alpha/CK2beta; type: protein-complex assay
Casein kinase I isoform alpha/subunit beta, sequence (P67870 whole entry, canonical isoform): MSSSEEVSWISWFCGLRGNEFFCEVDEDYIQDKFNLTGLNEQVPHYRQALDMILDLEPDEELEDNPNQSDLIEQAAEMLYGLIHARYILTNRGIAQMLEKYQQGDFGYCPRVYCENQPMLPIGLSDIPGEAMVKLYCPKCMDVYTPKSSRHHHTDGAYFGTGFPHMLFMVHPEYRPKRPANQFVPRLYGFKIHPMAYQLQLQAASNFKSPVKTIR
Casein kinase I isoform alpha/subunit beta, sequence (P48729 whole entry, canonical isoform): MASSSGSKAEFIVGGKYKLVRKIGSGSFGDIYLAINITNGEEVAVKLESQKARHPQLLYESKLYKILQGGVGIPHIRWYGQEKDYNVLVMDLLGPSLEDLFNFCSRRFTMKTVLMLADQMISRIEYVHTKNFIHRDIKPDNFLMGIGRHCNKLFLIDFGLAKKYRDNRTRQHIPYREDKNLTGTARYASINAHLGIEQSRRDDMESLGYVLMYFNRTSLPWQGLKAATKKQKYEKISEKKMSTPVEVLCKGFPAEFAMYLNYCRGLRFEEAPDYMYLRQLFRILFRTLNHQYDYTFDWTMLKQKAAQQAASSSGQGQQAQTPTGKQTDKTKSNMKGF

[4] = tested on: SF-268; assay: Cytotoxicity against human SF268 cells; type: functional

Cyclin-dependent kinase 5/CDK5 activator 1, sequence (Q00535 whole entry): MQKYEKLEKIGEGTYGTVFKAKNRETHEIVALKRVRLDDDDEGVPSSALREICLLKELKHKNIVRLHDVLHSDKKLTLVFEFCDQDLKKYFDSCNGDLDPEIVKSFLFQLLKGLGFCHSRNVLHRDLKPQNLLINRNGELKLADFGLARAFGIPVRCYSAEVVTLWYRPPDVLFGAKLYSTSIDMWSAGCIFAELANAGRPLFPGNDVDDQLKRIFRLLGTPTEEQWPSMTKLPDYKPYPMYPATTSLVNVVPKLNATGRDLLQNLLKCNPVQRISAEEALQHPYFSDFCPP
Cyclin-dependent kinase 5/CDK5 activator 1, sequence (Q15078 whole entry, further chain): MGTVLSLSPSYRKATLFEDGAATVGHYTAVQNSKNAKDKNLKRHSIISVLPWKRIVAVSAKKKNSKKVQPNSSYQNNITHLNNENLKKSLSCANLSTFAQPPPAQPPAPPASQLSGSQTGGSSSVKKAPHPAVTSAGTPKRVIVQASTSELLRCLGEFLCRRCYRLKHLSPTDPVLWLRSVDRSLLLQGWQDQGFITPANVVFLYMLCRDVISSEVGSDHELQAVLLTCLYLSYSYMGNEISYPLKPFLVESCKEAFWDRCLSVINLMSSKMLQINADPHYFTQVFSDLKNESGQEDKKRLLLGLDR

CN1C(=O)/C(=C/c2ccc3c(c2)OCO3)N=C1NCCN.Cl
IC50 [1]: 1.4 µM
IC50 [2]: > 100 µM
IC50 [3]: > 100 µM

COc1cc(/C=N/CCNC2=N/C(=C\c3ccc4c(c3)OCO4)C(=O)N2C)cc(OC)c1OC
IC50 [1]: > 100 µM
IC50 [2]: > 100 µM
IC50 [3]: > 100 µM

CN1C(=O)/C(=C/c2ccc3c(c2)OCO3)N=C1NCCNCc1ccc2c(c1)OCCO2
IC50 [1]: > 10 µM
IC50 [2]: > 100 µM
IC50 [3]: > 100 µM

COc1ccc(/C=N/CCNC2=N/C(=C\c3ccc4c(c3)OCO4)C(=O)N2C)cc1
IC50 [1]: 7.3 µM
IC50 [2]: > 100 µM
IC50 [3]: > 100 µM

CN1C(=O)/C(=C/c2ccc3c(c2)OCO3)N=C1NCC/N=C/c1ccc(Cl)cc1
IC50 [1]: > 100 µM
IC50 [2]: > 100 µM
IC50 [3]: > 100 µM

CN1C(=O)/C(=C/c2ccc3c(c2)OCO3)N=C1NCC/N=C/c1ccc2c(c1)OCO2
IC50 [1]: 0.86 µM
IC50 [2]: > 100 µM
IC50 [3]: > 100 µM

COc1ccc(CNCCNC2=N/C(=C\c3ccc4c(c3)OCO4)C(=O)N2C)cc1
IC50 [1]: > 10 µM
IC50 [2]: > 100 µM
IC50 [3]: > 100 µM

CN1C(=O)/C(=C/c2ccc3c(c2)OCO3)N=C1NCCNCc1ccc([N+](=O)[O-])cc1
IC50 [1]: > 100 µM
IC50 [2]: > 100 µM
IC50 [3]: > 100 µM

CN1C(=O)/C(=C/c2ccc3c(c2)OCO3)N=C1NCCNCc1ccc2c(c1)OCC2
IC50 [1]: > 10 µM
IC50 [2]: > 100 µM
IC50 [3]: > 100 µM

CN1C(=O)/C(=C/c2ccc3c(c2)OCO3)N=C1NCCNCc1ccc2c(c1)OCO2
IC50 [1]: > 10 µM
IC50 [2]: > 100 µM
IC50 [3]: > 100 µM

CN1C(=O)/C(=C/c2ccc3c(c2)OCO3)N=C1NCCNCc1ccc(Cl)cc1
IC50 [1]: > 100 µM
IC50 [2]: > 100 µM
IC50 [3]: > 100 µM

CN1C(=O)/C(=C/c2ccc3c(c2)OCO3)N=C1N [LEUCETTAMINE B]
IC50 [1]: 15 µM
IC50 [3]: > 100 µM

CN1C(=O)/C(=C/c2ccc3c(c2)OCO3)N=C1NCC/N=C/c1ccc2c(c1)OCCO2
IC50 [1]: 38 µM
IC50 [2]: > 100 µM
IC50 [3]: > 100 µM

COc1cc(/C=C2\N=C(N)NC2=O)ccc1O [POLYANDROCARPAMINE A]
GI50 [4]: 65 µM

CN1C(=O)/C(=C/c2ccc3c(c2)OCO3)N=C1NCC/N=C/c1ccc([N+](=O)[O-])cc1
IC50 [1]: > 100 µM
IC50 [2]: > 100 µM
IC50 [3]: > 100 µM

CN1C(=O)/C(=C/c2ccc3c(c2)OCO3)N=C1NCC/N=C/c1ccccc1
IC50 [1]: 7 µM
IC50 [2]: > 100 µM
IC50 [3]: > 100 µM

CN1C(=O)/C(=C/c2ccc3c(c2)OCO3)N=C1NCCNCc1ccccc1
IC50 [1]: > 10 µM
IC50 [2]: > 100 µM
IC50 [3]: > 100 µM

COc1cc(CNCCNC2=N/C(=C\c3ccc4c(c3)OCO4)C(=O)N2C)cc(OC)c1OC
IC50 [1]: > 100 µM
IC50 [2]: > 100 µM
IC50 [3]: > 100 µM

CN1C(=O)/C(=C/c2ccc3c(c2)OCO3)N=C1NCC/N=C/c1ccc2c(c1)OCC2
IC50 [1]: 15 µM
IC50 [2]: > 100 µM
IC50 [3]: > 100 µM
